Published values pooled from the literature.
Each line is one published result; the experiments were not run side by side.
Target: Tyrosine-protein kinase ZAP-70 (ZAP70, Homo sapiens, UniProt P43403)
Sequence (P43403 1-619, as in one of the studies): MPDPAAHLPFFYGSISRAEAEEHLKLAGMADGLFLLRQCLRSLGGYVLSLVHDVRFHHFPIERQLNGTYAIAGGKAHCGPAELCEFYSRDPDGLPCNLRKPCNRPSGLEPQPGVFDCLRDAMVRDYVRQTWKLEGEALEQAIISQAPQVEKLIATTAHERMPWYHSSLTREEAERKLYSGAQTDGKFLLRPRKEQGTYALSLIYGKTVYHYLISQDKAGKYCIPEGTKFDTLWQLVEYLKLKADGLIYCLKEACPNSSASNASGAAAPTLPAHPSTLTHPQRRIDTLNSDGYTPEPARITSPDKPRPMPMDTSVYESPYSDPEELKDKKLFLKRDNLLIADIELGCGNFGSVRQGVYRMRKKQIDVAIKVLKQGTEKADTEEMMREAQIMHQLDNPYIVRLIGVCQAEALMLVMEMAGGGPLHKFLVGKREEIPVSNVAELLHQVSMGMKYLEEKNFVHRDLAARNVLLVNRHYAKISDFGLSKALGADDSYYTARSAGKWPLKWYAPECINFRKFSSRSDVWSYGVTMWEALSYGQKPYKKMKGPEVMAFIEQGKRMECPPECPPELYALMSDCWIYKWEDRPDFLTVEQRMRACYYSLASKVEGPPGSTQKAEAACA

SMILES	test	conditions	remaining binding
COc1ncc2cc3ccccc3nc2c1C#N	cell-free assay, competition with immobilised ligand	5 µM	88%
FC(F)(F)Oc1cccc(-c2cnc3ccc(-c4ccncc4)nn23)c1	binding, competition with immobilised ligand	5 µM	69%
CN(CCCC(F)(F)F)c1nccc(-c2cnn3ncccc23)n1	binding	1 µM	100%
O=C(NCCCN1CCOCC1)c1ccc(Nc2ncc(Cl)c(-c3ccc(Cl)s3)n2)cc1	binding, competition with immobilised ligand	1 µM	88%
Cc1nc(N2CC[C@@H](O)C2)ncc1-c1cc(C(F)(F)F)cc2[nH]ncc12	binding, competition with immobilised ligand	1 µM	65%
O=C(Nc1c[nH]nc1C(=O)NC1CCNCC1)c1cc(F)cc(F)c1	binding, competition with immobilised ligand	1 µM	87%
CN(c1nccc(-c2cnn3ncccc23)n1)C1CC1	binding	1 µM	100%
O=C(c1ccc(Nc2ncc(Cl)c(-c3ccc(Cl)s3)n2)cc1)N1CCC(N2CCCC2)CC1	binding, competition with immobilised ligand	1 µM	23%
COc1cnc(Nc2cccc(S(N)(=O)=O)c2)nc1N1CCN(c2ccccc2)CC1	binding, competition with immobilised ligand	1 µM	84%
O=C(O)[C@@H]1[C@@H](Cn2nnc3ccccc3c2=O)CC[C@H]1C(=O)c1ccc(OCCC2CCOCC2)cc1	cell-free assay, competition with immobilised ligand	1 µM	99%
N#Cc1ccccc1CSc1nnc2c(n1)[nH]c1ccccc12	binding, competition with immobilised ligand	10 µM	78%
COc1ccc2c(O[C@@H]3C[C@H]4C(=O)N[C@]5(C(=O)O)CC5/C=C\CCCCC[C@H](NC(=O)OC5CCCC5)C(=O)N4C3)cc(-c3csc(NC(=O)C(C)C)n3)nc2c1C (some centres unmarked)	cell-free assay, competition with immobilised ligand	1 µM	100%
CC1CCCN1c1nccc(-c2cnn3ncccc23)n1 (centres unmarked)	binding	1 µM	100%
O=C(N1CCS(=O)(=O)CC1)N1C[C@H](c2ccc(OC(F)(F)F)cc2)C[C@H](c2nc(C3CC3)no2)C1	cell-free assay, competition with immobilised ligand	1 µM	90%
N[C@@H]1CCN(c2nccc(-c3cnn4ncccc34)n2)C1	binding	1 µM	53%
C=CC(=O)N1CCC(C(=O)NCC(=O)N2CCN(c3nc(-c4cnc(N)nc4C(F)F)nc(N4CCOCC4)n3)CC2)CC1	binding, competition with immobilised ligand	1 µM	100%
CS(=O)(=O)NCC[C@H](NC(=O)c1cncc2c1cnn2-c1ccc(F)cc1)c1ccnc(S(C)(=O)=O)c1	cell-free assay, competition with immobilised ligand	1 µM	80%
